Published values from different studies.
Each line is one published result; the experiments were not run side by side.
Cell line: HepG2
Observed: cell growth or viability

Fc1ccc2c(-c3ncc(-c4ccccc4)o3)nn(Cc3ccccc3)c2c1 — IC50 (48 h): 39.9 µM
COc1cccc2c1C(=O)c1c(O)c3c(c(O)c1C2=O)C[C@@](O)(C(=O)CO)C[C@@H]3O[C@H]1C[C@H](N)[C@H](O)[C@H](C)O1 — IC50 (MTT): 0.46 µM
N=C(CC(O)c1cc2c(F)cc(F)cc2c2cc(C(F)(F)F)ccc12)Nc1ccc(Br)cc1 (stereo not drawn) — IC50 (neutral red; 24 h): 9.7 µM
O=C1CSC(=Nc2cc([N+](=O)[O-])ccc2[N+](=O)[O-])N1c1nnc(-c2ccc(C(F)(F)F)cc2N=C2SCC(=O)N2c2cc([N+](=O)[O-])ccc2[N+](=O)[O-])s1 — IC50 (MTT): 80.2 µM
O=C(/C=C/c1ccc(F)cc1)c1nc2ccccc2n1Cc1cn([C@@H]2OC[C@@H](O)[C@H](O)[C@H]2O)nn1 — IC50 (LDH; 48 h): 1.63 µM
O=C1CSC(=Nc2cc(C(F)(F)F)ccc2-c2nnc(N3C(=O)CSC3=Nc3ccc([N+](=O)[O-])cc3)s2)N1c1ccc([N+](=O)[O-])cc1 — IC50 (MTT): 73.1 µM
O=C(/C=C/c1ccc(F)cc1)c1nc2ccccc2n1Cc1cn([C@@H]2O[C@H](CO)[C@H](O)[C@H](O)[C@H]2O)nn1 — IC50 (LDH; 48 h): 1.64 µM
COc1cccc(N=C2SCC(=O)N2c2nnc(-c3ccc(C(F)(F)F)cc3N=C3SCC(=O)N3c3cccc(OC)c3)s2)c1 — IC50 (MTT): 80.1 µM
CC1=CC(=O)c2ccccc2C1=O — IC50 (MTT): 9.25 µM
Clc1ccc(Cn2nc(-c3nc(-c4ccccc4)no3)c3ccccc32)c(Cl)c1 — IC50 (48 h): 59.9 µM
CC(C)[C@@H](C)NC(=O)c1cc(-c2cc3ccccc3n2C)cc(C(=O)NCCc2ccccn2)n1 — IC50 (CCK-8): 12.7 µM
CN(C)C1CCc2[nH]c3c(C(N)=O)ccc(-c4ccccc4Cl)c3c2C1 (stereo not drawn) — IC50: 0.26 µM
FC(F)(F)c1ccc(-c2nnc(-c3nn(Cc4ccc(Cl)cc4Cl)c4ccccc34)o2)cc1 — IC50 (48 h): 304 µM
COc1ccc(-c2oc3ccc(O)c(CN4CCCCC4)c3c2C(=O)NCc2cn(Cc3ccccc3)nn2)cc1 — IC50 (resazurin; 18 h): 116 µM
S=C(N/N=C/c1cccc2cc3ccccc3nc12)Nc1ccccc1 — IC50 (MTT; 48 h): > 50 µM
C/C(=C\C(=O)N[C@H](C(=O)N1CCC[C@H]1C(=O)N(c1ccccc1)c1ccc(I)cc1)C(C)(C)C)c1ccc(OP(=O)(O)O)cc1 — IC50 (CCK-8): 6.09 µM
C#Cc1cccc(Nc2ncnc3cc(OCCOC)c(OCCOC)cc23)c1 — IC50 (LDH; 48 h): 2.07 µM
O=C1CS/C(=N\c2ccc(F)cc2O)N1c1nnc(-c2ccc(C(F)(F)F)cc2/N=C2\SCC(=O)N2c2ccc(F)cc2O)s1 — IC50 (MTT): 19.5 µM
CC(=O)O[C@@H]1[C@@H](OC(C)=O)[C@H](OC(C)=O)CO[C@H]1n1cc(Cn2c(C(C)=O)nc3ccccc32)nn1 — IC50 (LDH; 48 h): 1.65 µM
FC(F)(F)CN1CC(n2cc(Oc3ccn4nc(Cl)cc4n3)cn2)C1 — IC50: > 512 µM
CSc1ccccc1-c1cc(C(N)=O)c2[nH]c3c(c2c1)CC(N)CC3 (stereo not drawn) — IC50: 2.46 µM
CC(=O)c1nc2ccccc2n1Cc1cn([C@@H]2OC[C@@H](O)[C@H](O)[C@H]2O)nn1 — IC50 (LDH; 48 h): 1.55 µM
COc1ccc(N(Cc2csc(-c3ccc(C)cc3)n2)C(=O)CCCCCC(=O)NO)cc1 — IC50 (MTT; 72 h): 0.19 µM
O=C1CS/C(=N\c2ccccc2O)N1c1nnc(-c2ccc(C(F)(F)F)cc2/N=C2\SCC(=O)N2c2ccccc2O)s1 — IC50 (MTT): 31.1 µM
Cc1c2c(nn1C)CSCc1cc(n(C)n1)CSc1cc(c3ccccc3c1)OCCCc1c(C(=O)O)n(C)c3c-2c(Cl)ccc13 — IC50 (CCK-8): 50 µM
COc1cc([C@@H]2c3cc4c(cc3[C@@H](O[C@@H]3O[C@@H]5CO[C@@H](C)O[C@H]5[C@H](O)[C@H]3O)[C@H]3COC(=O)[C@H]23)OCO4)cc(OC)c1O — IC50 (MTT; 75 h): 45.9 µM
O=C(O)c1nn(Cc2ccc(Cl)cc2Cl)c2ccccc12 — IC50 (48 h): 74.7 µM
CC(=O)c1nc2ccccc2n1Cc1cn([C@@H]2O[C@H](CO)[C@H](O)[C@H](O)[C@H]2O)nn1 — IC50 (LDH; 48 h): 1.67 µM
c1ccc(Cn2nc(-c3ncc(-c4ccccc4)s3)c3ccccc32)cc1 — IC50 (48 h): 27.7 µM
C#CCOc1ccc2oc(-c3ccc(OC)cc3)c(C(=O)OCC)c2c1CN1CCCCC1 — IC50 (resazurin): 34.5 µM
COc1ccc(N(Cc2nc(-c3ccc(F)cc3)cs2)C(=O)CCCCCC(=O)NO)cc1 — IC50 (MTT; 72 h): 0.97 µM
COc1ccc2c(-c3ncc(-c4ccccc4)o3)nn(Cc3ccccc3)c2c1 — IC50 (48 h): 89.7 µM
Fc1ccc(NC(=S)N/N=C/c2cccc3cc4ccccc4nc23)cc1 — IC50 (MTT; 48 h): > 50 µM
c1ccc(Cc2nnc(-c3nn(Cc4ccccc4)c4ccccc34)o2)cc1 — IC50 (48 h): 68.6 µM
COc1cccc2c1C(=O)c1c(O)c3c(c(O)c1C2=O)C[C@@](O)(C(=O)CO)C[C@@H]3O[C@H]1C[C@H](N)[C@H](O)[C@H](C)O1 — IC50 (96 h): 0.109 µM
Cc1noc(-c2nn(Cc3ccc(Cl)cc3Cl)c3ccccc23)n1 — IC50 (48 h): 51.4 µM
O=C1CS/C(=N\c2cc(C(F)(F)F)ccc2-c2nnc(N3C(=O)CS/C3=N\c3ccc(F)c(O)c3)s2)N1c1ccc(F)c(O)c1 — IC50 (MTT): 22.5 µM
CNC(=S)N/N=C/c1cccc2cc3ccccc3nc12 — IC50 (MTT; 48 h): 42 µM
O=C1CS/C(=N\c2cc(C(F)(F)F)ccc2-c2nnc(N3C(=O)CS/C3=N\c3cc(O)cc(Br)c3)s2)N1c1cc(O)cc(Br)c1 — IC50 (MTT): 70.4 µM
COc1ccc(NC(=S)N/N=C/c2cccc3cc4ccccc4nc23)cc1 — IC50 (MTT; 48 h): > 50 µM
Nc1ncnc2c1ncn2CCN1C(=O)C(=O)c2cc(Cl)ccc21 — IC50 (SRB): 5.62 µM
c1ccc(Oc2ccc(Nc3c4c(nc5ccccc35)CCC4)cc2)cc1 — IC50 (resazurin; 72 h): 9.45 µM
